Measured values pooled from the literature.
Target: Acetylcholinesterase (ache, Electrophorus electricus, UniProt O42275)
Read-out: enzyme activity
Action: inhibitor
Technique: Ellman

Structure (SMILES)	IC50
COc1ccc(-c2csc(N/N=C(/C=C/c3c(Cl)cccc3Cl)C(=O)O)n2)cc1	0.499 µM
COc1cc(CCC(=O)N2CCC(Cc3ccccc3)CC2)ccc1OC(=O)N(C)C	8.6 µM
Cc1ccc(Cn2cc(COc3ccc(-c4nnc(-c5ccccc5)o4)cc3)nn2)cc1	> 100 µM
CC(C)(C)OC(=O)NC1CCCN(C(=O)/C=C/c2ccc(Cl)cc2)C1 (stereo not shown)	> 50 µM
CCN(CC)C(=O)Oc1ccc(/C=C/C(=O)NC2CCN(Cc3ccccc3)CC2)cc1OC	2.3 µM
CC(C)(C)OC(=O)NC1CCCN(C(=O)/C=C/c2ccccc2Cl)C1 (stereo not shown)	19.7 µM
COc1ccc(-c2nnc(-c3ccc(OCc4cn(Cc5ccc(Cl)cc5)nn4)cc3)o2)cc1	> 100 µM
COc1ccc(/C=C/C(=O)N2CCCC(NC(=O)OC(C)(C)C)C2)cc1 (stereo not shown)	> 50 µM
O=C(O)C(/C=C/c1c(Cl)cccc1Cl)=N\Nc1nc(-c2ccc(Br)cc2)cs1	0.655 µM
O=[N+]([O-])c1ccc(-c2nnc(-c3ccc(OCc4cn(Cc5ccccc5)nn4)cc3)o2)cc1	> 100 µM
CCN(C)C(=O)Oc1ccc(CCC(=O)N(CC)CC)cc1OC	19.5 µM
COc1ccc(OC)c(/C=C/C(=O)N2CCCC(NC(=O)OC(C)(C)C)C2)c1 (stereo not shown)	41.5 µM
COc1ccc(-c2nnc(-c3ccc(OCc4cn(Cc5ccc(C)cc5)nn4)cc3)o2)cc1	> 100 µM
COc1cc(/C=C/C(=O)NC2CCN(Cc3ccccc3)CC2)ccc1OC(=O)N(C)C	5.2 µM
Cc1ccc(/C=C/C(=O)N2CCCC(NC(=O)OC(C)(C)C)C2)cc1 (stereo not shown)	> 50 µM
O=[N+]([O-])c1ccc(-c2nnc(-c3ccc(OCc4cn(Cc5ccc(Br)cc5)nn4)cc3)o2)cc1	> 100 µM
COc1ccccc1/C=C/C(=O)N1CCCC(NC(=O)OC(C)(C)C)C1 (stereo not shown)	> 50 µM
Cc1ccc(Cn2cc(COc3ccc(-c4nnc(-c5ccc([N+](=O)[O-])cc5)o4)cc3)nn2)cc1	> 100 µM
CCN(C)C(=O)Oc1ccc(CCC(=O)N2CCC(Cc3ccccc3)CC2)cc1	6.1 µM
COc1ccc(-c2nnc(-c3ccc(OCc4cn(Cc5ccccc5)nn4)cc3)o2)cc1	> 100 µM
CCN(C)C(=O)Oc1ccc(CCC(=O)N2CCc3ccccc3C2)cc1	8.3 µM
CCOc1ccc(/C=C/C(=O)N2CCCC(NC(=O)OC(C)(C)C)C2)cc1 (stereo not shown)	> 50 µM
COc1ccc(-c2nnc(-c3ccc(OCc4cn(Cc5ccc(F)cc5)nn4)cc3)o2)cc1	> 100 µM
COc1cc(CCC(=O)N2CCC(Cc3ccccc3)CC2)ccc1OC(=O)N1CCOCC1	7.2 µM
O=C(O)C(/C=C/c1ccc(Cl)cc1)=N\Nc1nc(-c2ccccc2)cs1	0.855 µM
